Source: PubChem (The Scripps Research Institute Molecular Screening Center)
Sampled rows, rich in hits. Any-hit rate of the full collection: about 0.99%.
LYPLA1 inh – blocks human lysophospholipase 1, a PME1 counter-screen. recombinant LYPLA1, FP-Rh probe fluorescence polarization. inhibition, % at 5.9 µM. O75608. 0.16% of 320,000 active;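 active = inhibition above the mean of all tested compounds plus 3 SD, set per campaign, cut at about 14% in these data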;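 also: inhibitors block serine hydrolase probe labeling of LYPLA1 so polarization falls; 0% = enzyme with DMSO and 100% = wells lacking LYPLA1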
Fam108B counter – Fam108B inhibition, counter-screen for RBBP9 inhibitors | inhibition, % at 9.51 µM | recombinant Fam108B, FP-Rh probe fluorescence polarization | AID 1947 | 0.33% of 300,000 active;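 active = inhibition above the screen mean inhibition plus 3 SD, computed separately per campaign, cut at about 18% in these data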;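 also: inhibitors lower polarization as less probe binds the enzyme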
LYPLA2 inh – LYPLA2 (human) inhibition in PME1 counter-screen; recombinant LYPLA2, FP-Rh probe fluorescence polarization; AID 2177; O95372; inhibition, % at 5.9 µM; 0.38% of 320,000 active;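 active = inhibition above the screen-wide mean plus 3 SD, limit set per campaign, cut at about 26% in these data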;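 also: 0% = LYPLA2 with DMSO and 100% = wells lacking LYPLA2 enzyme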
RBBP9 inhibitor – blocks human serine hydrolase RBBP9. 0.2% of 220,000 active. recombinant RBBP9, FP-Rh probe fluorescence polarization. AID 1515. inhibition, % at 7.94 µM;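 active = inhibition above the campaign mean of all tested compounds plus 3 SD, cut at about 14% in these data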;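 also: plate controls were DMSO wells with RBBP9 for no effect and wells lacking RBBP9 protein for full effect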
Target sequence (O75884 whole entry, looked up): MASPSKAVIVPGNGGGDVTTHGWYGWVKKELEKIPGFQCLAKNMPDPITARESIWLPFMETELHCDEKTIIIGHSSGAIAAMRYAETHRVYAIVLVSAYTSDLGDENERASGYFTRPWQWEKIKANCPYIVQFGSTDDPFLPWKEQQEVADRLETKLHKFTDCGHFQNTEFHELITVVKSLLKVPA
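Measured by: FP readout at 525/598 nm; material: recombinant human RBBP9; also added: Serine-hydrolase probe FP-Rh, 375 nM pre-mixing; medium: Tris buffer pH 8.0, NaCl, Pluronic; replication: one well per compound; doses: one concentration, 7.94 µM nominal, 0.794% DMSO; timing: preincubation 30 min plus labeling 45 min at 25 °C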
PME-1 primary – blocks human protein phosphatase methylesterase 1. 0.53% of 320,000 active. recombinant PME-1, FP-Rh probe fluorescence polarization. inhibition, % at 5.9 µM. Q9Y570. AID 2130;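 active = inhibition above the campaign mean of all compounds plus 3 SD, cut at about 26% in these data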;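 also: competitive labeling of PME-1 active site by serine hydrolase directed probe; 0% = PME-1 with DMSO and 100% = wells lacking PME-1 enzyme; inhibitors block probe labeling so polarization falls and inhibition rises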
Target sequence (Q9Y570 whole entry, looked up): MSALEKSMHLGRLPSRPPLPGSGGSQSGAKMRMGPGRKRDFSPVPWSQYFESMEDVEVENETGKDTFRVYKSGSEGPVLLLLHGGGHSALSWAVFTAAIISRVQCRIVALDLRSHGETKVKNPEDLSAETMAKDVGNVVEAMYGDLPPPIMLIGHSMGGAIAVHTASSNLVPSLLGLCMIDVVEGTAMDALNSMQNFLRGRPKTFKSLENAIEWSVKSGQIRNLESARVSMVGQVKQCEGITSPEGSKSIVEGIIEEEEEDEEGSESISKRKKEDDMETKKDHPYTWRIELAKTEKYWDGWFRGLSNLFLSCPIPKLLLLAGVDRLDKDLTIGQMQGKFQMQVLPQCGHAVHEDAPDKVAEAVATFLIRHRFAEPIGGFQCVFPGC
LYPLA1 conf – counter-screen for PME1 inhibitors: confirmation of human LYPLA1 inhibitors; shares compounds with LYPLA1 inh; recombinant LYPLA1, FP-Rh probe fluorescence polarization; inhibition, % at 5.9 µM; 69% of 480 active; AID 2233;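 active = mean inhibition across replicates above the hit cutoff set in the primary screen, cut at about 15% in these data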;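 also: loss of FP-Rh probe labeling of LYPLA1 seen as lower polarization; 0% = LYPLA1 with DMSO and 100% = wells lacking LYPLA1 enzyme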
LYPLA2 conf – counter-screen for PME1 inhibitors: confirmation of human LYPLA2 inhibitors | AID 2232 | inhibition, % at 5.9 µM | recombinant LYPLA2, FP-Rh probe fluorescence polarization | shares compounds with LYPLA2 inh | 72% of 1,100 active;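 active = mean inhibition across replicates above the hit cutoff set in the primary screen, cut at about 26% in these data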;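 also: blocked labeling of the enzyme by serine hydrolase FP-Rh probe lowers polarization; 0% = enzyme with DMSO and 100% = wells lacking LYPLA2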
* hit, by the source's call; . = not tested or not shown.

SMILES | LYPLA1 inh | Fam108B counter | LYPLA2 inh | RBBP9 inhibitor | PME-1 primary | LYPLA1 conf | others
CCOc1ccccc1C(=O)N(CN1CCCC1=O)c1cccc(Cl)c1 | 0 | 1 | 4 | -9 | 8 | .
CC1Cc2cc(S(=O)(=O)N3CCCCC3)ccc2N1C(=O)C1CCC1 (stereo not drawn) | 19* | -1 | -1 | . | 5 | 24*
COc1ccc(OCC(O)CN2CCC(CN3C(=O)c4cccc5cccc(c45)C3=O)CC2)cc1 (stereo not drawn) | 20* | -3 | 69* | . | -3 | 23* | LYPLA2 conf=69*
c1ccc(CN2CCN(CCCNc3ccc4nnc(-c5ccccc5)n4n3)CC2)cc1 | 36* | -2 | 38* | -4 | 3 | 38* | LYPLA2 conf=29*
Cc1ccc(NC(=O)Cn2cnc3c(cnn3C(C)(C)C)c2=O)cc1 | 0 | 0 | 3 | 1 | -2 | .
Cc1cc(C(=O)COc2cccc3cccnc23)c(C)n1C | 21* | 8 | 29* | 3 | 18 | 6 | LYPLA2 conf=7
Nc1ccc2c(c1)C(=O)C(=O)c1ccccc1-2 | 87* | 66* | 95* | -9 | 38* | 81* | LYPLA2 conf=92*
COc1cccc(Nc2nc3ccccc3nc2NS(=O)(=O)c2cccs2)c1 | 2 | 6 | -1 | -9 | 20 | .
CCCCN(C)C1=CC2=CC(=C(C#N)C#N)CCC2CC1 (stereo not drawn) | 32* | 6 | 12 | -8 | 42* | 8
COc1ccc(CNC(=O)C2CCN(S(=O)(=O)N3CCCCC3)CC2)c(OC)c1 | -3 | 0 | -4 | . | 5 | .
O=[N+]([O-])c1ccc(Sc2cccc3cccnc23)c([N+](=O)[O-])c1 | 0 | 0 | 4 | -5 | -5 | .
O=C(Nc1cnn(Cc2ccc(Cl)cc2)c1)c1ccc([N+](=O)[O-])cc1 | -1 | -1 | 17 | 3 | 8 | .
N#C/C(=C(/O)c1ccco1)c1nc2ccccc2s1 | 3 | 5 | -2 | 2 | -2 | .
CC1=CC(C)(C)N2C(=O)C3(NCCc4c3[nH]c3ccccc43)c3cccc1c32 (stereo not drawn) | 5 | 1 | 2 | -4 | -7 | .
O=C(c1ccc2n[nH]nc2c1)N1CCN(c2ccc(C(F)(F)F)cn2)CC1 | 67* | . | 62* | . | 0 | 58* | LYPLA2 conf=70*
O=C(NCc1ccccc1)c1ccccc1C(=O)c1ncc[nH]1 | -2 | -5 | -8 | 0 | -1 | .
COc1ccc(-n2cc(-c3ccccc3)c3c(NN4CCOCC4)ncnc32)cc1 | 14* | -4 | 0 | 0 | 0 | 27*
Cc1noc(NS(=O)(=O)c2ccc(NC(=O)c3oc4ccc(Cl)cc4c3C)cc2)c1C | 28* | 2 | 25 | . | 9 | 31*
OC(COc1ccc(Cl)cc1)CN1CCN(c2cccc(Cl)c2)CC1 (stereo not drawn) | 20* | 3 | 59* | -9 | 2 | 27* | LYPLA2 conf=62*
COc1cccc(CNC(=O)N2CCN(c3ccccc3)CC2)c1 | -2 | 1 | -5 | . | -5 | .
NC(=O)c1cc(S(=O)(=O)NCc2cccc(Br)c2)cs1 | 15* | 2 | 2 | . | 1 | -5
COc1ccc(C(=O)NC(=S)Nc2ccc(N3CCN(C(C)=O)CC3)cc2)cc1[N+](=O)[O-] | 55* | 0 | 70* | -4 | 1 | 63* | LYPLA2 conf=75*
O=[N+]([O-])c1ccc(Sc2ccccc2)nc1 | -2 | 4 | 17 | -3 | -3 | .
CC(=O)c1ccc(S(=O)(=O)N2CCN(C)CC2)cc1 | -1 | 0 | 5 | -16 | 2 | .
CN(C)c1ccc(S(=O)(=O)NCC(=O)N2CCN(c3ccccc3)CC2)cc1[N+](=O)[O-] | 18* | 1 | 28* | . | 8 | 24* | LYPLA2 conf=26*
SMILES | LYPLA1 inh | Fam108B counter | LYPLA2 inh | RBBP9 inhibitor | PME-1 primary | LYPLA1 conf | others
O=C(O)c1ccccc1NSc1ccccc1[N+](=O)[O-] | -3 | 2 | -1 | -10 | 8 | .
C/C(=C\c1ccccc1)CN1CCN(c2cccc(Cl)c2)CC1 | 25* | 0 | 37* | -3 | -5 | 42* | LYPLA2 conf=44*
COCCCC1CCN(C(=O)CCc2nnc(CCCCc3ccccc3)o2)CC1 | 17* | 0 | 8 | -6 | -2 | 17*
O=[N+]([O-])c1cccc(-c2n[nH]c(=S)n2-c2ccc(Br)cc2)c1 | -2 | 2 | 3 | -1 | 0 | .
Cc1ccc(N(CC(=O)NCc2ccccc2)C(=O)CCC(=O)Nc2ccccn2)cc1C | -1 | 1 | 8 | . | 2 | .
Cc1ccc(NC(=O)C2CC2C)c(Cl)c1 (stereo not drawn) | 3 | -3 | 1 | -9 | -3 | .
CCN(CC)S(=O)(=O)c1cccc(NC(=O)COC(=O)C2CC3C=CC2C3)c1 (stereo not drawn) | 30* | 11 | 13 | -7 | 1 | 28*
COc1ccc(OC)c(/C=C2\SC(=S)N(C(C(=O)O)c3ccccc3)C2=O)c1 (stereo not drawn) | 0 | 0 | 0 | -1 | 2 | .
CSc1nc(S(=O)(=O)c2ccc(C)cc2)c(Cl)s1 | -4 | 0 | -3 | -4 | 4 | .
CC(=O)N1CCN(c2ccc(NC(=S)NC(=O)c3ccc(C)c([N+](=O)[O-])c3)cc2)CC1 | 20* | 2 | 43* | -2 | 2 | 32* | LYPLA2 conf=56*
COc1ccc(-n2nc(C(=O)NCC(=O)N3CCN(c4cccc(Cl)c4)CC3)c3ccccc3c2=O)c(OC)c1 | 49* | -4 | 83* | . | 4 | 49* | LYPLA2 conf=68*
COc1ccc(CC(=O)Nc2ccc(S(=O)(=O)N3CCC(C)CC3)cc2)c(OC)c1 | 17* | . | -3 | . | -5 | -5
CCOC(=O)c1c(C)[nH]c(C(=O)OCCOc2ccccc2C)c1C | . | . | . | -11 | . | .
O=C1CCCC2=C1C(c1ccc(O)c(O)c1)Nc1ccc3ccccc3c12 (stereo not drawn) | -7 | -3 | -12 | . | -1 | .
N#Cc1ccccc1OCCCN1CCC(Cc2ccccc2)CC1 | 59* | 2 | 16 | . | 2 | 56*
O=C1C(Cl)=C(N2CCCCC2)C(=O)C(Cl)=C1c1cnc(N2CCCCC2)s1 | . | . | . | 1 | . | .
CCCC(=Nc1ccc(N)cc1)C1=C(O)C(C(=O)OC)C(C)(C)CC1=O (stereo not drawn) | 15* | 16 | 28* | 2 | 34* | 2 | LYPLA2 conf=5
COc1ccccc1-c1nnc(SCC(=O)NNC(=O)c2ccccc2F)n1C | 24* | . | 7 | . | -5 | 4
CC(=O)N1CCC2(CC1)C/C(=N\NC(=S)Nc1ccc(C)cc1)c1cc(O)ccc1O2 | 22* | 6 | 50* | 3 | 4 | 31* | LYPLA2 conf=54*
